Assay results published in ChEMBL document CHEMBL1949633, “Novel morpholine ketone analogs as potent histamine H3 receptor inverse agonists with wake activity” (Bioorg Med Chem Lett, 2012).
Activity calls are given as the source filed them. The rule behind the calls is not given here.

How the values were obtained:
[1] = molecular target: Histamine H3 receptor (Homo sapiens, UniProt Q9Y5N1); assay: Displacement of [3H]NAMH from human histamine H3 receptor
[2] = molecular target: Histamine H3 receptor (Rattus norvegicus, UniProt Q9QYN8); assay: Displacement of [3H]NAMH from rat histamine H3 receptor
Method in brief: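 Radioligand binding with [3H]NAMH in membranes from cells transfected with human or rat H3 receptor. Ki values averaged from at least two determinations; assay-to-assay variation typically within 2.5-fold.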

[3] = tested on: Rattus norvegicus; assay: Effect on sleep-awake cycle in EEG/EMG Sprague-Dawley rat model assessed as increase in rapid eye movement sleep at 30 mg/kg, ip after 4 hrs; format: functional, organism-based; set-up: dose 30 mg/kg
[4] = tested on: Rattus norvegicus; assay: Effect on sleep-awake cycle in EEG/EMG Sprague-Dawley rat model assessed as increase in EEG theta range at 30 to 60 mg/kg, ip after 1 hr; format: functional; details: dose mg/kg 30-60; route intraperitoneal
Method in brief: (§1)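 Male Sprague Dawley rats were surgically implanted for chronic EEG and EMG recording and dosed ip at 10, 30 or 60 mg/kg or with vehicle. Line 2 is read as cumulative time awake over 4 h post-dose (4 h AUC), or percent time awake. Line 1 is theta-range EEG power (~6–9 Hz, FFT amplitude) at 1 h. n = 7-8/group; Dunnett's test versus vehicle.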

[5] = Ratio of drug uptake in rat brain to plasma at 10 mg/kg, ip measured after 1 hr; format: ADME, organism-based; set-up: dose 10 mg/kg, route intraperitoneal; details: read-out: BPR
Method in brief: (§2)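 Male-unspecified rats dosed 10 mg/kg ip in 0.5% methylcellulose, 0.2% Tween 80 in water; brain concentration (ng/g) measured at 1, 4, 6 and 24 h post dose. Brain-to-plasma ratio taken at 1 h.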

[6] = tested on: Rattus norvegicus; assay: Effect on sleep-awake cycle in EEG/EMG Sprague-Dawley rat model assessed as wake promotion at 60 mg/kg, ip after 4 hrs; format: functional; details: route intraperitoneal
[7] = tested on: Rattus norvegicus; assay: Effect on sleep-awake cycle in ip dosed EEG/EMG Sprague-Dawley rat model assessed as wake promotion time at 30 mg/kg, ip (reference value: 101 +/- 7 mins); format: functional; details: route intraperitoneal
[8] = tested on: Rattus norvegicus; assay: Effect on sleep-awake cycle in ip dosed EEG/EMG Sprague-Dawley rat model assessed as wake promotion time at 10 mg/kg, ip (reference value: 101 +/- 7 mins); format: functional; details: route intraperitoneal
[9] = tested on: Rattus norvegicus; assay: Effect on sleep-awake cycle in ip dosed EEG/EMG Sprague-Dawley rat model assessed as wake promotion after 4 hrs; format: functional, organism-based
[10] = tested on: Rattus norvegicus; assay: Effect on sleep-awake cycle in ip dosed EEG/EMG Sprague-Dawley rat model assessed as wake promotion time at 60 mg/kg, ip (reference value: 101 +/- 7 mins); format: functional; details: route intraperitoneal
[11] = molecular target: Cytochrome P450 2C9 (Homo sapiens, UniProt P11712); assay: Inhibition of CYP2C9; format: ADME
[12] = tested on: Rattus norvegicus; assay: Toxicity in EEG/EMG Sprague-Dawley rat model assessed as adverse EEG activity at 10 to 60 mg/kg, ip; format: organism-based; set-up: dose 10-60 mg/kg, route intraperitoneal; details: in vivo
[13] = molecular target: Sigma non-opioid intracellular receptor 1 (Homo sapiens) (UniProt Q99720); assay: Inhibition of human sigma 1 receptor at 10 uM
Method in brief: (§3)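 Selectivity panel of 70 GPCRs, ion channels and enzymes run by a contract screening service; percent inhibition at 10 µM test concentration.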

[14] = tested on: Rattus norvegicus; assay: AUC (0 to 6 hrs) in rat at 5 mg/kg, po; format: ADME, organism-based, Plasma; set-up: time < 6 hr, dose 5 mg/kg, route oral; details: in vivo
[15] = Aqueous solubility of the compound at pH 7.4; format: physicochemical; details: aqueous medium
[16] = Oral bioavailability in rat at 5 mg/kg; format: ADME, organism-based; details: in vivo
Method in brief: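 Rats received 5 mg/kg po in 50% Tween 80, 40% propylene carbonate and 10% propylene glycol. The iv comparison dose was formulated in 3% DMSO, 30% solutol and 67% phosphate-buffered saline.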

[17] = tested on: Rattus norvegicus; assay: Effect on sleep-awake cycle in EEG/EMG Sprague-Dawley rat model assessed as increase in rapid eye movement sleep at 60 mg/kg, ip after 4 hrs; format: functional, organism-based; set-up: dose 60 mg/kg
[18] = molecular target: Cytochrome P450 2D6 (Homo sapiens, UniProt P10635); assay: Inhibition of CYP2D6; format: ADME
[19] = Drug uptake in rat brain at 10 mg/kg, ip measured after 1 hr; format: ADME, organism-based; set-up: dose 10 mg/kg, route intraperitoneal; details: read-out: Drug uptake; method in brief: as §2
[20] = tested on: Rattus norvegicus; assay: Effect on sleep-awake cycle in EEG/EMG Sprague-Dawley rat model assessed as change in EEG theta frequency at 30 to 60 mg/kg, ip after 1 hr; format: functional, organism-based
[21] = tested on: Rattus norvegicus; assay: Effect on sleep-awake cycle in EEG/EMG Sprague-Dawley rat model assessed as wake promotion at 60 mg/kg, ip after 4 hrs relative to control; format: functional; details: route intraperitoneal; method in brief: as §1
[22] = tested on: Rattus norvegicus; assay: Effect on sleep-awake cycle in EEG/EMG Sprague-Dawley rat model assessed as increase in slow-wave sleep at 60 mg/kg, ip after 4 hrs; format: functional, organism-based; set-up: dose 60 mg/kg
[23] = molecular target: Cytochrome P450 2C19 (Homo sapiens, UniProt P33261); assay: Inhibition of CYP2C19; format: ADME
[24] = molecular target: Cytochrome P450 3A4 (Homo sapiens, UniProt P08684); assay: Inhibition of CYP3A4; format: ADME
[25] = molecular target: Nischarin (Rattus norvegicus) (UniProt Q4G017); assay: Inhibition of rat imidazoline I2 receptor at 10 uM; method in brief: as §3
[26] = molecular target: T1, Cytochrome P450 1A2 (Homo sapiens, UniProt P05177); assay: Inhibition of CYP1A2; format: ADME
T1 sequence (P05177 whole entry): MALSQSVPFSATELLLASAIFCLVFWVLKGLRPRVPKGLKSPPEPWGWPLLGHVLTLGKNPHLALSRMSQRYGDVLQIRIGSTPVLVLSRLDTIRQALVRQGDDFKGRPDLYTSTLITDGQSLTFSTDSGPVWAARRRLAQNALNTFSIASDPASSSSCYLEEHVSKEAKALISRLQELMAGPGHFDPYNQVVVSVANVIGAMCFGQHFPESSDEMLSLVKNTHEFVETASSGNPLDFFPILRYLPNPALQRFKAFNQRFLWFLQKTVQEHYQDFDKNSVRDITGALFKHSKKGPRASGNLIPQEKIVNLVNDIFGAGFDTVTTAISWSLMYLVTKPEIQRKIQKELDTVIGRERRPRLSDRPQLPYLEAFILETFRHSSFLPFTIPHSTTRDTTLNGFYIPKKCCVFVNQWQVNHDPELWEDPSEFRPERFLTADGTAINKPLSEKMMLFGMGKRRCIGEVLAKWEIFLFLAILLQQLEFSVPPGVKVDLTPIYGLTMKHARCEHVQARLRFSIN

[27] = tested on: Rattus norvegicus; assay: Effect on sleep-awake cycle in EEG/EMG Sprague-Dawley rat model assessed as increase in slow-wave sleep at 30 mg/kg, ip after 4 hrs; format: functional, organism-based; set-up: dose 30 mg/kg
[28] = tested on: Rattus norvegicus; assay: Effect on sleep-awake cycle in EEG/EMG Sprague-Dawley rat model assessed as sleep rebound at 10 to 60 mg/kg, ip up to 22 hrs; format: functional, organism-based
[29] = Half life in mouse liver microsomes; format: ADME, Microsome
[30] = Half life in dog liver microsomes; format: ADME, Canis lupus familiaris, Microsome
[31] = Half life in human liver microsomes; format: ADME, Microsome
[32] = Half life in rat liver microsomes; format: ADME, Microsome
[33] = Drug uptake in rat brain at 10 mg/kg, ip measured after 6 hrs; format: ADME, organism-based; set-up: dose 10 mg/kg, route intraperitoneal; details: read-out: Drug uptake; method in brief: as §2
[34] = tested on: Brain; assay: Drug uptake in rat brain at 10 mg/kg, ip measured after 24 hrs; format: ADME, organism-based; set-up: dose 10 mg/kg, route intraperitoneal; details: in vivo; method in brief: as §2
[35] = Drug uptake in rat brain at 10 mg/kg, ip measured after 4 hrs; format: ADME, organism-based; set-up: dose 10 mg/kg, route intraperitoneal; details: read-out: Drug uptake; method in brief: as §2

Sequence of Histamine H3 receptor (Homo sapiens, UniProt Q9Y5N1) (Q9Y5N1 whole entry): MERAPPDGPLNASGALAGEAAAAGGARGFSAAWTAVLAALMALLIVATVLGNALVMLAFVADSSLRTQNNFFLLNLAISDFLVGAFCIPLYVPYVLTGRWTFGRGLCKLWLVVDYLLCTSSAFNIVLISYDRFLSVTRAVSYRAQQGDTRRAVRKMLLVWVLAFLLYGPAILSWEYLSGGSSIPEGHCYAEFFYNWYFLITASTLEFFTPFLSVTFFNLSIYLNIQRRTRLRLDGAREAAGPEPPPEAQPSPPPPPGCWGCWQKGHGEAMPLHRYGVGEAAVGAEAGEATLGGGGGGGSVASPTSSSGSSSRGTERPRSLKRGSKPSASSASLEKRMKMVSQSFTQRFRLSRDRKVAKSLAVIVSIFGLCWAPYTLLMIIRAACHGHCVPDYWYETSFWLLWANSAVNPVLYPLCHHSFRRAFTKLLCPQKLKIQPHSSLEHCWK
Sequence of Histamine H3 receptor (Rattus norvegicus, UniProt Q9QYN8) (Q9QYN8 whole entry): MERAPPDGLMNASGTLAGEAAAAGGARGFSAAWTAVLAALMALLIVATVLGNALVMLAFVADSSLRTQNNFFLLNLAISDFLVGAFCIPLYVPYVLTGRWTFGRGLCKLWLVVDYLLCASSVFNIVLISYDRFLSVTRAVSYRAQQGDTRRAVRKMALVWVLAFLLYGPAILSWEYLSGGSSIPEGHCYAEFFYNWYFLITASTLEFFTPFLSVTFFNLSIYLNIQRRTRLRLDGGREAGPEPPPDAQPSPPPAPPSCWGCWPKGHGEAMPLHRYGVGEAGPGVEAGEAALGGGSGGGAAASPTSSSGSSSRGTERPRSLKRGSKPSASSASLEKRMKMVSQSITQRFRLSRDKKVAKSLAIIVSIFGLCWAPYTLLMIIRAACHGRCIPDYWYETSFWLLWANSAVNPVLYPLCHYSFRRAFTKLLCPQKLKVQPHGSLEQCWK
Sequence of Sigma non-opioid intracellular receptor 1 (Homo sapiens) (Q99720 whole entry): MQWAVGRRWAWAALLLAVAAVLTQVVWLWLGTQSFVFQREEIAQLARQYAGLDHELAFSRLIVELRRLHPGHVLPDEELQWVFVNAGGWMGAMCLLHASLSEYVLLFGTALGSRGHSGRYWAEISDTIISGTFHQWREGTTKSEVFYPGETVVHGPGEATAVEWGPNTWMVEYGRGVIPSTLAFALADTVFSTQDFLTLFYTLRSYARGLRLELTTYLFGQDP
Sequence of Cytochrome P450 2C19 (P33261 whole entry): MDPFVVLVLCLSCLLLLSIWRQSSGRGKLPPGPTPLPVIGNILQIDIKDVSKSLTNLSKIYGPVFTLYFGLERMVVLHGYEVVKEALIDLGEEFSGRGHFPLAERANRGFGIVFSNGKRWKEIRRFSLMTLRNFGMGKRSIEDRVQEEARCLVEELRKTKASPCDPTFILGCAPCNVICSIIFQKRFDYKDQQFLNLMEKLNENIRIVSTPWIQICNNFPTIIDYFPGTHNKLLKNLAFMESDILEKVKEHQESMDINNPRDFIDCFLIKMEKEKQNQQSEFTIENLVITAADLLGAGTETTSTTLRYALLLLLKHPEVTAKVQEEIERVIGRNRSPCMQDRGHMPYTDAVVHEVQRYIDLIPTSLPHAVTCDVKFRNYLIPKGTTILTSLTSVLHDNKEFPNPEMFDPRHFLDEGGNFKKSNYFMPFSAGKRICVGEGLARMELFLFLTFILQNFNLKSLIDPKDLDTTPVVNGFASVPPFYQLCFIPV
Sequence of Cytochrome P450 2D6 (P10635 whole entry): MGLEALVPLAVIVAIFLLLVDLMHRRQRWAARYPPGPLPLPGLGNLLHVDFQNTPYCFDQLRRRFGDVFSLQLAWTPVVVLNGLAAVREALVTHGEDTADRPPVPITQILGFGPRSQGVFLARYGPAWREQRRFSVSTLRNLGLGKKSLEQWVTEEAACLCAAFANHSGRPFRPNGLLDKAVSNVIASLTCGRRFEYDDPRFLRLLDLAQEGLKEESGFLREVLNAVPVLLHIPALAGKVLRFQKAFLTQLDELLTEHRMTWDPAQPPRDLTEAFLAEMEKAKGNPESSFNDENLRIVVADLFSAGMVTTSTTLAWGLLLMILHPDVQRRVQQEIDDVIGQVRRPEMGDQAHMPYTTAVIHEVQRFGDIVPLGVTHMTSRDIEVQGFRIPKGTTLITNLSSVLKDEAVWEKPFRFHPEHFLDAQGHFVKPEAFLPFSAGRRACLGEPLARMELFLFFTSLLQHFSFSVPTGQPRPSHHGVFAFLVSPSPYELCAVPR
Sequence of Cytochrome P450 3A4 (P08684 whole entry): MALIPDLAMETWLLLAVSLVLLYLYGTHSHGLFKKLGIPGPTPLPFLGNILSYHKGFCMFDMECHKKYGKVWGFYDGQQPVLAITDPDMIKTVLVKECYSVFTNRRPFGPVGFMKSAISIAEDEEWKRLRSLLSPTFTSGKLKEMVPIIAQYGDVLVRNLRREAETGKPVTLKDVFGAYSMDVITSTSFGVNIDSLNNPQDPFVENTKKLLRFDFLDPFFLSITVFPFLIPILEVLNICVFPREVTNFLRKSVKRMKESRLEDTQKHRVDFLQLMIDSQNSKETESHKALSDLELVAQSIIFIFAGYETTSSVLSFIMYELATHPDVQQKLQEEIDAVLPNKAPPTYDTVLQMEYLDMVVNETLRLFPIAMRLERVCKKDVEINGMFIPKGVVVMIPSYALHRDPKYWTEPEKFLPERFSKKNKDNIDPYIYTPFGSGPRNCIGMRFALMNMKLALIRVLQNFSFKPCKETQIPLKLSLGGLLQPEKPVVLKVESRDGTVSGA
Sequence of Cytochrome P450 2C9 (P11712 whole entry): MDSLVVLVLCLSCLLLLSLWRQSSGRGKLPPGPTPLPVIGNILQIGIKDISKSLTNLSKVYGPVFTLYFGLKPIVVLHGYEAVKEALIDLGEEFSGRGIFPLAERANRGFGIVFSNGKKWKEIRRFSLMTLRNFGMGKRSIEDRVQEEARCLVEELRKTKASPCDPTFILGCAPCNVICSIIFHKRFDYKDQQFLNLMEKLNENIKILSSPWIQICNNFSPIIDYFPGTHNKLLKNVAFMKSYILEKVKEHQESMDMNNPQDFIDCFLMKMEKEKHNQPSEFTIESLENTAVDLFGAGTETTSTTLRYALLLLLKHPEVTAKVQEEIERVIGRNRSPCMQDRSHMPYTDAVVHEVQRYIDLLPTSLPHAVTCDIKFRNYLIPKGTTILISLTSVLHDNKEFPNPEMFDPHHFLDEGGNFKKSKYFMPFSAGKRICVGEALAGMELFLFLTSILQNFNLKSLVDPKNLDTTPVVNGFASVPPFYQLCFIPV
Sequence of Nischarin (Rattus norvegicus) (Q4G017 whole entry): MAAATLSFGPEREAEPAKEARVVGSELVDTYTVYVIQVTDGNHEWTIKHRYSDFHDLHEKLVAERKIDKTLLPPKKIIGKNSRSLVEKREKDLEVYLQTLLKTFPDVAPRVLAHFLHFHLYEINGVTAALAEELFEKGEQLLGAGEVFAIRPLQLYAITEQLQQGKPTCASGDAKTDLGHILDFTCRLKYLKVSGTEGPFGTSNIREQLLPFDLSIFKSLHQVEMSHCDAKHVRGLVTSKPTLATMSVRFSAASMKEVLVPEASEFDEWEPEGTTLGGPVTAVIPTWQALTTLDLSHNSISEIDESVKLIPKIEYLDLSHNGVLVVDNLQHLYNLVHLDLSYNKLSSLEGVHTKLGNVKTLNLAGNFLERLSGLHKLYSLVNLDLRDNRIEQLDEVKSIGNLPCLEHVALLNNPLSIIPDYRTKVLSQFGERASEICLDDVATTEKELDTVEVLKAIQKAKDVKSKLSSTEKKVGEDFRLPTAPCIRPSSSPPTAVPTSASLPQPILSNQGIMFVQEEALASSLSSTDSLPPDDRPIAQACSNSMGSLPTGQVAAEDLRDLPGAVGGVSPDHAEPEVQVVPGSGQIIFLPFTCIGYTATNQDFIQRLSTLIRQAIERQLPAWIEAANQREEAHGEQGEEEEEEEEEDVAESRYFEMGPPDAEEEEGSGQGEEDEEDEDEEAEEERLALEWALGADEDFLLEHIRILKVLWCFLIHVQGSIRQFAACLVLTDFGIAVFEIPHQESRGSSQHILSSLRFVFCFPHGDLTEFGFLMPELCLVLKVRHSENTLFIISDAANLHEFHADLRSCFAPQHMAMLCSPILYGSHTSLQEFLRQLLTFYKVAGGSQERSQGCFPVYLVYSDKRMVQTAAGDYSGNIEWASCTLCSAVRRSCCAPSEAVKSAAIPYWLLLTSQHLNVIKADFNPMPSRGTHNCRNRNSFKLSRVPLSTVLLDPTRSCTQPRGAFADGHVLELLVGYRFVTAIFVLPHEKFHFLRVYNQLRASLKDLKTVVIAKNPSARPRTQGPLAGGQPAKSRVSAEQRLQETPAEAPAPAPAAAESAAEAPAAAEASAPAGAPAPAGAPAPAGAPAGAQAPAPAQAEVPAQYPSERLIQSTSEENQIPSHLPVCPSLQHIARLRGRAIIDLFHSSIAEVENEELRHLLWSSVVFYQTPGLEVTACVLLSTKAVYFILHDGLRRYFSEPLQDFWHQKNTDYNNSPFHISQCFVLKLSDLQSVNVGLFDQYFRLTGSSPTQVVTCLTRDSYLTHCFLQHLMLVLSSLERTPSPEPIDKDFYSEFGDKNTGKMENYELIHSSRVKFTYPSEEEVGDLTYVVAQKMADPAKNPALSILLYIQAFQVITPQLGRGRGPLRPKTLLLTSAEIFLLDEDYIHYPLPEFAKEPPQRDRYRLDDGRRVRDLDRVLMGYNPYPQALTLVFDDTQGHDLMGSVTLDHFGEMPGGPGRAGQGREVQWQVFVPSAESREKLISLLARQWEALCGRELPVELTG

Cc1cc(OCCCN2CCC[C@H]2C)ccc1C(=O)CN1CCOCC1
Ki [1]: 19 nM | Ki [2]: 244 nM

O=C(CN1CCOCC1)c1ccc(OCCCN2CCCC2)cc1
Ki [1]: 106 nM | Ki [2]: 594 nM

COC[C@@H]1CCCN1CCCOc1ccc(C(=O)CN2CCOCC2)cc1
Ki [1]: > 3000 nM | Ki [2]: > 3000 nM

C[C@@H]1CCCN1CCCOc1ccc(C(=O)CN2CCOCC2)cc1
Activity [3]: Active | fold change (FC) [4]: 2 | Kp at 1 h [5]: 30.7 | Activity [6]: 93% | Time [7]: 163 min | Time [8]: 118 min | Activity [9]: Dose-dependent effect | Time [10]: 222 min | IC50 [11]: > 30 µM | Activity [12]: Non-toxic | inhibition [13]: 78% | AUC [14]: 109 ng·h/mL | solubility [15]: > 145 µg/mL | bioavailability [16]: 14% | Activity [17]: Active | IC50 [18]: > 30 µM | concentration at 1 h [19]: 3770 ng/g | Activity [20]: inactive | fold change (FC) [21]: 2.2 | Activity [22]: Active | IC50 [23]: > 30 µM | IC50 [24]: > 30 µM | inhibition [25]: 67% | IC50 [26]: > 30 µM | Activity [27]: Active | Ki [2]: 50 nM | Activity [28]: inactive

O=C(CN1CCOCC1)c1ccc(OCCCN2CCCCC2)cc1
Ki [1]: 66 nM | Ki [2]: 440 nM

CC1(C)CCCN1CCCOc1ccc(C(=O)CN2CCOCC2)cc1
Ki [1]: > 1000 nM | Ki [2]: > 1000 nM

CC(C(=O)c1ccc(OCCCN2CCC[C@H]2C)cc1)N1CCOCC1 (stereo partly specified)
Ki [1]: 8 nM | half-life [29]: > 40 min | half-life [30]: > 40 min | half-life [31]: > 40 min | half-life [32]: > 40 min | Ki [2]: 105 nM

CC1CCCN1CCCOc1ccc(C(=O)CN2CCOCC2)cc1 (racemic)
concentration at 6 h [33]: 955 ng/g | concentration at 1 h [19]: 3930 ng/g | Drug uptake [34]: Not Active | concentration at 4 h [35]: 1610 ng/g | Ki [2]: 56 nM

O=C(CN1CCCCC1)c1ccc(OCCCN2CCCC2)cc1
Ki [1]: 32 nM | Ki [2]: 174 nM

C[C@@H]1CCCN1CCCOc1ccc(C(=O)C(C)(C)N2CCOCC2)cc1
Ki [1]: 9 nM | half-life [29]: > 40 min | half-life [30]: 10 min | half-life [31]: 8 min | half-life [32]: 9 min | Ki [2]: 33 nM

C[C@@H]1CN(CC(=O)c2ccc(OCCCN3CCC[C@H]3C)cc2)C[C@H](C)O1
Ki [1]: 10 nM | Ki [2]: 78 nM

COC[C@H]1CCCN1CCCOc1ccc(C(=O)CN2CCOCC2)cc1
Ki [1]: 1170 nM | Ki [2]: > 3000 nM

C[C@H]1CCCN1CCCOc1ccc(C(=O)CN2CCOCC2)cc1
Ki [2]: 885 nM
